The apparent Kd is the concentration giving half-maximal binding under the conditions of the assay.

The series deals with MS2 coat protein. Kind of series: apparent Kd, MS2 coat protein; higher = weaker binding; RNA-MaP array. The essentials: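 Binding of fluorescently labeled MS2 coat protein, at 1.5 nM to 3 μM and room temperature, was measured with or without input ligand on designed RNAs transcribed on an Illumina sequencing chip from sequenced DNA templates. Apparent Kd was defined as the median of per-cluster binding-curve fits. No design measured on fewer than 10 clusters was kept.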

[1] abbreviates: designed as: OFF switch for flavin mononucleotide, no ligand.
Setting [2] is: ligand present: flavin mononucleotide, designed as: OFF switch for flavin mononucleotide.
Setting [3] is: designed as: ON switch for flavin mononucleotide, no ligand.
Where [4] appears, read: ligand present: flavin mononucleotide, designed as: ON switch for flavin mononucleotide.
[5] abbreviates: designed as: ON switch for tryptophan, no ligand.
Where [6] appears, read: ligand present: tryptophan, designed as: ON switch for tryptophan.

Turning to “UUACGGCAAGGAUAUACAUGAGGAUCACCCAUGUACUCUUUAUAAAUUAGUCAGCAUGGUAGAAGGUGCCGCUA”, the “apparent Kd” value reads like this: under setting [1], 9.04 nM; under setting [2], 11 nM.

Turning to “UUGUGACAUGAGGAUCACCCAUGUGAGGAUAUUCUGCUUGUGGAUAGUACGACUUGAUGAAGAAGGCACGUUAU”, the “apparent Kd” value is, setting by setting: under setting [1], 34.7 nM; under setting [2], 33.3 nM.

With “GCUGAACAUGAGGAUCACCCAUGUCCGGAUACCAGCGGACCUCAUCGCCCUUGGCAGCCGAACCAACAGCUUGUGGUGUUCACUC”, the “apparent Kd” value reads like this: (designed as: ON switch for theophylline, no ligand) 35.4 nM; (ligand present: theophylline, designed as: ON switch for theophylline) 49.9 nM.

On to “AUUCCACAUGAGGAUCACCCAUGUUCUGCUCUGCAUGGAAACAGAAGGAUUCGCGUCAGGUCGAAAUAGGAUAUGUUGUCAAAG”, for which the “apparent Kd” value by setting is: under setting [1], 33.6 nM; under setting [2], 28.5 nM.

Consider “GUGAGACAUGAGGAUCACCCAUGUUAGGAUAUUAAACUGGUUUAGUCUGUGACCGACGUAAGAAGGAACUUGAU”, for which the “apparent Kd” value reads like this: under setting [1], 13.1 nM; under setting [2], 11.7 nM.

“UCAGGACAUGAGGAUCACCCAUGUUGUCAAACCAAAGGAUAUAGGCUGAUCGAAAGAGAACUAGAAGGUUGCGAUU”: the “apparent Kd” value by setting is: under setting [3], 20.1 nM; under setting [4], 15.6 nM.

Take “AUGUAGUGCGAGAAGGACUCCCUCUUACACAUGAGGAUCACCCAUGUGCCCUCAAGCUAGACCGAGUAGGAUAUCGACCGCGCC”: the “apparent Kd” value by setting is: under setting [1], 60 nM; under setting [2], 43.6 nM.

As to “AUUAUGCAGUGAGAGGAUAUCAUCGAUAAGACAUGAGGAUCACCCAUGUGUGUCAGGGUUACACAUGAGAAGGCUCACCAAACUUU”, the “apparent Kd” value is 7.28 nM under setting [3] and 7.49 nM under setting [4].

In the case of “AUUAACAUGAGGAUCACCCAUGUUCUCACACGAGGACCGGUACGGCCGCCACUCGGUUUGGUAUUGGUCACUAGGCAGUUAGGAG”, the “apparent Kd” value is 15.9 nM under setting [5] and 17.6 nM under setting [6].

Regarding “CUUACUCGUCUAGGAUAUCGAAUGCCAACAUGAGGAUCACCCAUGUGUGGGUUGAUCGUCUAGGCCGAGAAGGAGACUGCAAUC”, the “apparent Kd” value by setting is: under setting [1], 8.88 nM; under setting [2], 18.1 nM.

As for “GAUACUACAUAGAAGGUACCGAUGAGCAAUUAACAAUGUGCGGCAACAUGAGGAUCACCCAUGUGUAAGGAUAUAUGCAGAACA”, the “apparent Kd” value is, setting by setting: under setting [1], 20.9 nM; under setting [2], 15.5 nM.

Turning to “UUCUGUUCCAAGAAGGUCAAAAUUGAUGCCUCUGAAGGAUAUUGGACAGCCAAGGUCUGUGACAUGAGGAUCACCCAUGUUCAG”, the “apparent Kd” value by setting is: under setting [3], 6.72 nM; under setting [4], 6.14 nM.

For “CAUUUACAUGAGGAUCACCCAUGUUAGUAAUGCUGAGGAUAUGGUCCACGCUCCUAUUUACCAGAAGGCAGUCUUG”, the “apparent Kd” value by setting is: under setting [3], 19.2 nM; under setting [4], 13.8 nM.

Take “GAGCGACUAUGAGAUUGGACAUGAGGAUCACCCAUGUGAGACAGAAGGGCCUUGGCGCCCGUGAGGCAGGAUAUGUACCAAGCA”: the “apparent Kd” value runs as follows: under setting [3], 27.4 nM; under setting [4], 19.6 nM.

As for “AUCAAUAAUGUUAGGAUAUCUAGCUAUUUUAUGGUAGAGAAGGAACAUGAGGAUCACCCAUGUUGAGCUAUAUU”, the “apparent Kd” value reads like this: under setting [1], 8.45 nM; under setting [2], 8.82 nM.

For the sequence “ACCCAACAUGAGGAUCACCCAUGUGCAUGCCUCGGAGGAUAUGACCUCAUUCAUCUUUGAUCAGAAGGCCGAUCGC”, the “apparent Kd” value by setting is: under setting [3], 113 nM; under setting [4], 26 nM.

For the sequence “UCCUCGUUAGGAUAUGCCCACAUACACAGUUGUGAACUCUGGCAGAAGGAACAUGAGGAUCACCCAUGUAUAUA”, the “apparent Kd” value under setting [1] was found to be 89.3 nM and the “apparent Kd” value under setting [2] stood at 230 nM.

With “GAUACAUGAGGAUCACCCAUGUGGGAAAUUCAUCUCAUUAAGAAGGAUAUGCAUCUAAAACUGGAGCAGAAGGUCUGUAUCCCG”, the “apparent Kd” value is, setting by setting: under setting [1], 87 nM; under setting [2], 55.9 nM.

Turning to “AUAAAAGACAUGAGGAUCACCCAUGUAGCUCCUCGGUCUUCGAGAAGGUUCUUGCCCAGAGCGUGAAAGGAUAUCGCAUAUAUC”, the “apparent Kd” value is, setting by setting: under setting [1], 353 nM; under setting [2], 448 nM.

With “UGGGAACGAGGAUAUACAUGAGGAUCACCCAUGUUCAAGAUUCGGGUAUAAUGCCUCAGUAGAAGGCGUAAGCA”, the “apparent Kd” value under setting [1] is 107 nM and the “apparent Kd” value under setting [2] came out at 108 nM.

With “UAAGUGCUCACAUGAGGAUCACCCAUGUAUUUACUUAUGAGGAGAAGGAUCAAGGAGCAGCGGUGAUAGGAUAUCCUAAUAGAA”, the “apparent Kd” value runs as follows: under setting [3], 33 nM; under setting [4], 23.6 nM.

For the sequence “ACCAUGUAAGGAUAUCACAAGUUGAGUAGUUCGUUUGGGUGUGAGAAGGUACAUGAGGAUCACCCAUGUUCUGG”, the “apparent Kd” value under setting [1] worked out at 154 nM and the “apparent Kd” value under setting [2] is 237 nM.

For the sequence “CGGGCACAUGAGGAUCACCCAUGUAAGGAUAUGAACAGUUUUCACAGAGUUUCACUAUUCAGAAGGUACGUUUC”, the “apparent Kd” value worked out at 24.2 nM under setting [1] and 20.8 nM under setting [2].

As to “AAUAUAAACGUCAGGAUAUUCACGAUAAACAAAUAGAAGAAGGGACAUGAGGAUCACCCAUGUAAACAUGAGUA”, the “apparent Kd” value worked out at 11.6 nM under setting [1] and 18.3 nM under setting [2].

For “UGUCGAUGAUCCAAGGAUAUAUGGAUGCUGACAUGAGGAUCACCCAUGUCCCGAGAAAUCAUUAAAUAGAAGGUGGGCUAUGGCAA”, the “apparent Kd” value reads like this: under setting [3], 45.9 nM; under setting [4], 21.2 nM.

As for “CCAAUGCAAGGAUAUACAAAAGACUCACUAAAUAGAACAAAACAUGAGGAUCACCCAUGUAGAAGGUGCUGAAC”, the “apparent Kd” value runs as follows: under setting [1], 12.3 nM; under setting [2], 13.6 nM.

Take “AAACAUGCGUGAGAGGAUAUGUCAUUAAUAACAUGAGGAUCACCCAUGUUCGAUGAUUGAAAUAAACAGAAGGCUCCGGUCUGUAA”: the “apparent Kd” value reads like this: under setting [3], 27 nM; under setting [4], 18.7 nM.

“CUGAAGUAAGGAUAUAUAUACCAUAGACCAUUAAAGACAUUAUAGAAGGUACAUGAGGAUCACCCAUGUGGGAA”: the “apparent Kd” value is 29.9 nM under setting [1] and 26.4 nM under setting [2].

Turning to “UUGCUAACAGUAGGAUAUUCAAAACAGCGUGAGGAAGAAGGACUAGCGACUUCGUGACAUGAGGAUCACCCAUGUGUAAGGCCA”, the “apparent Kd” value under setting [3] was 12.5 nM and the “apparent Kd” value under setting [4] was 9.89 nM.

Consider “AAAAUAGCAGGAUAUACAUGAGGAUCACCCAUGUCAAGACAGCACGGUGCAAGGUAGGGUAGAAGGGCUAAUUG”, for which the “apparent Kd” value reads like this: under setting [1], 22.8 nM; under setting [2], 30.1 nM.

Regarding “CGAUCCUUGCAGAAGGACUAAAACCAAAUACCAGUAGGAUAUGCAACAUGAGGAUCACCCAUGUGACGAAGGAUGCGGGAAAUA”, the “apparent Kd” value by setting is: under setting [1], 8.82 nM; under setting [2], 8.69 nM.

Take “CGUUAAGAAUCGGCCGCCACUCCAUACGUGUGAAUCGCGGAUCGACAUGAGGAUCACCCAUGUCGGAGGACCGGGAUCCUCUUUC”: the “apparent Kd” value by setting is: under setting [5], 35 nM; under setting [6], 23.3 nM.

Turning to “AUAAAAUGCUUAGGAUAUGUAACAGCAUGCACAUGAGGAUCACCCAUGUUAUAUUUAGUGGAAUGACAGAAGGAAGUAGAGACU”, the “apparent Kd” value runs as follows: under setting [3], 18.6 nM; under setting [4], 13.5 nM.

Regarding “GACAUGAGGAUCACCCAUGUAUGUGGGACUGCGCAUUGAUACUAGGAUAUCUGCCCAGACGUGUGAGAGAAGGAGUACGGUAAA”, the “apparent Kd” value is 74.7 nM under setting [3] and 56 nM under setting [4].

In the case of “CAUGCUAACAUGAGGAUCACCCAUGUUCCGGCGUAAACUGCACAGGAUAUCGAGAAUUUACAAGCCGAGAAGGGUGCGUAGCAU”, the “apparent Kd” value under setting [3] came to 195 nM and the “apparent Kd” value under setting [4] came to 71.7 nM.

With “GUUCGCUGAGGAUAUACAUGAGGAUCACCCAUGUUCAAGUCUCGUGACUGUUCCCAGCGUAGAAGGCAGCGGUG”, the “apparent Kd” value under setting [1] stood at 7.62 nM and the “apparent Kd” value under setting [2] was 8.85 nM.

(Values after the EternaBench riboswitch data.)
